For assay [1], the target named is T1, 5-hydroxytryptamine receptor 1B (Homo sapiens, UniProt P28222). The assay can be described thus: Displacement of [3H]5-HT from human recombinant 5-HT1B receptor expressed in CHO cells. The format is cell-based.
The target of assay [2] is T2, 5-hydroxytryptamine receptor 1A (Homo sapiens, UniProt P08908).
T2 sequence (P08908 whole entry): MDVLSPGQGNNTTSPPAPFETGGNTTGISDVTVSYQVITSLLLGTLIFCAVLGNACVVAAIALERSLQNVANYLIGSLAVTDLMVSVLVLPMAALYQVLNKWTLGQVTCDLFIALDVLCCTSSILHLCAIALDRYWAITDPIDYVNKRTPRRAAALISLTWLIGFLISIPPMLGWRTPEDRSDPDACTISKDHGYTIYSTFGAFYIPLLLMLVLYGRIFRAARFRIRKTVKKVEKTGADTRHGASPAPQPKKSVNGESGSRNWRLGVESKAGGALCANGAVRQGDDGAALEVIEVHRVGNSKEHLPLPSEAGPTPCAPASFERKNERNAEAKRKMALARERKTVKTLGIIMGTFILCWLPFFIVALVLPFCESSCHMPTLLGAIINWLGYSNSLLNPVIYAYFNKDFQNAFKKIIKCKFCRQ
The assay can be described thus: Displacement of [3H]WAY100635 from human recombinant 5-HT1A receptor expressed in CHO cells. In kind it is cell-based. For orientation: Displacement assays read how much labelled ligand stays bound in the presence of the test substance.

The target of assay [3] is Sodium-dependent serotonin transporter (Rattus norvegicus, UniProt P31652). The assay can be described thus: Inhibition of [3H]5-HT uptake at SERT in rat cortical synaptosomes. In kind it is subcellular, Brain.
Assay [4] deals with T3, 5-hydroxytryptamine receptor 1D (Homo sapiens, UniProt P28221). The assay can be described thus: Displacement of [3H]5-HT from human recombinant 5-HT1D receptor expressed in CHO cells. The format is cell-based.
The target in assay [5] is T4, 5-hydroxytryptamine receptor 1A (Homo sapiens) (UniProt P08908).
T4 sequence (whole entry): T2 sequence (P08908 whole entry)
The assay can be described thus: Inverse agonist activity at human recombinant 5-HT1A receptor expressed in HEK293 cells by [S35]GTPgammaS binding assay. The format is functional, cell-based. In a few lines: (§1)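 [35S]-GTPγS binding in membranes from 10^6 cells (HEK293 for 5-HT1A; CHO for 5-HT1B, 5-HT1D), preincubated 30 min at 30 °C with compound in 20 mM HEPES pH 7.4, 3 mM MgCl2, 100 mM NaCl, 10 μM GDP, 0.2 mM ascorbate. 100 pM [35S]-GTPγS added, 30 min more at 30 °C; nonspecific with 20 μM GTPγS; filtration and scintillation counting.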

Assay [6] concerns the target T1, 5-hydroxytryptamine receptor 1B. The assay can be described thus: Intrinsic activity at human recombinant 5-HT1B receptor expressed in CHO cells by [S35]GTPgammaS binding assay relative to 5-HT. The format is functional, cell-based. In a few lines: as §1
(Binding of GTPγS marks nucleotide exchange on a G protein.)

Assay [7] concerns the target T3, 5-hydroxytryptamine receptor 1D. The assay can be described thus: Inverse agonist activity at human recombinant 5-HT1D receptor expressed in CHO cells by [S35]GTPgammaS binding assay. The format is functional, cell-based. In a few lines:
as §1

For assay [8] the target is unchanged. The assay can be described thus: Intrinsic activity at human recombinant 5-HT1D receptor expressed in CHO cells by [S35]GTPgammaS binding assay relative to 5-HT. In kind it is functional, cell-based. In short, it runs like this: as §1
The target of assay [9] is T4, 5-hydroxytryptamine receptor 1A (Homo sapiens). The assay can be described thus: Intrinsic activity at human recombinant 5-HT1A receptor expressed in HEK293 cells by [S35]GTPgammaS binding assay relative to 5-HT. In kind it is functional, cell-based. In a few lines: as §1
For assay [10], the target named is T1, 5-hydroxytryptamine receptor 1B. The assay can be described thus: Inverse agonist activity at human recombinant 5-HT1B receptor expressed in CHO cells by [S35]GTPgammaS binding assay. The format is functional, cell-based. In short, it runs like this:
as §1

Assay [11] concerns the target T5, 5-hydroxytryptamine receptor 2C (Homo sapiens, UniProt P28335).
T5 sequence (P28335 whole entry): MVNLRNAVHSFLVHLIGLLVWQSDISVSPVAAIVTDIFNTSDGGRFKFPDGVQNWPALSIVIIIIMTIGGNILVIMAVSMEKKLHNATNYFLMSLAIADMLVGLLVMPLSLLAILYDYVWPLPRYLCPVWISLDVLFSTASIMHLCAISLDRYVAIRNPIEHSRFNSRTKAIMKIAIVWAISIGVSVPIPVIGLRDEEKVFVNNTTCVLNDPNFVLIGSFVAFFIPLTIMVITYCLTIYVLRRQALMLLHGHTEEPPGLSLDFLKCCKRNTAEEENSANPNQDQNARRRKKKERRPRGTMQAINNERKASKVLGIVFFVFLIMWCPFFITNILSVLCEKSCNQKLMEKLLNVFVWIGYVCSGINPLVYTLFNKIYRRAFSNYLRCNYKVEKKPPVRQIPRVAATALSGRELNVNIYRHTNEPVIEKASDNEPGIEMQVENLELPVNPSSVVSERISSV
The assay can be described thus: Binding affinity to human recombinant 5-HT2C receptor by radioligand displacement assay.

For assay [12], the target named is D(3) dopamine receptor (Homo sapiens, UniProt P35462). The assay can be described thus: Binding affinity to human recombinant dopamine D3 receptor by radioligand displacement assay.
For assay [13], the target named is 5-hydroxytryptamine receptor 2B (Homo sapiens, UniProt P41595). The assay can be described thus: Binding affinity to human recombinant 5-HT2B receptor by radioligand displacement assay.
Assay [14] addresses 5-hydroxytryptamine receptor 7 (Homo sapiens, UniProt P34969). The assay can be described thus: Binding affinity to human recombinant 5-HT7 receptor by radioligand displacement assay.
In assay [15] the target is 5-hydroxytryptamine receptor 2A (Homo sapiens, UniProt P28223). The assay can be described thus: Binding affinity to human recombinant 5-HT2A receptor by radioligand displacement assay.
The target in assay [16] is 5-hydroxytryptamine receptor 6 (Homo sapiens, UniProt P50406). The assay can be described thus: Binding affinity to human recombinant 5-HT6 receptor by radioligand displacement assay.
Assay [17] concerns the target D(2) dopamine receptor (Homo sapiens, UniProt P14416). The assay can be described thus: Binding affinity to human recombinant dopamine D2 receptor by radioligand displacement assay.

The values below come from ChEMBL document CHEMBL1629528 (J Med Chem, 2010).

Calls of active or inactive are those of the source. No cut-off for these calls is given here.

5-hydroxytryptamine receptor 2B, sequence (P41595 whole entry): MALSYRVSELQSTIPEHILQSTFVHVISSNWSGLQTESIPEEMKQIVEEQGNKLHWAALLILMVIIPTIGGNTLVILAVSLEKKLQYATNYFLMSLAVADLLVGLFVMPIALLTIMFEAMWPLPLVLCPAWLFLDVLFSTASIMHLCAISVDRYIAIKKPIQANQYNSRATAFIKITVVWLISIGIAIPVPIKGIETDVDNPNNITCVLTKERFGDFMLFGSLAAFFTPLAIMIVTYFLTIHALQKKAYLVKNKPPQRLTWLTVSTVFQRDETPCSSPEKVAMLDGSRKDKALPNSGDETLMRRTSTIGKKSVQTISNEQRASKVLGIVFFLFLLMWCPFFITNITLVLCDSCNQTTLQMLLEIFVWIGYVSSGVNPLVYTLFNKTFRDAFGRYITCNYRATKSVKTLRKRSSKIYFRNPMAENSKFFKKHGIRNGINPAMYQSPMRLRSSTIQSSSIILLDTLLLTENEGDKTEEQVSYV
5-hydroxytryptamine receptor 2A, sequence (P28223 whole entry): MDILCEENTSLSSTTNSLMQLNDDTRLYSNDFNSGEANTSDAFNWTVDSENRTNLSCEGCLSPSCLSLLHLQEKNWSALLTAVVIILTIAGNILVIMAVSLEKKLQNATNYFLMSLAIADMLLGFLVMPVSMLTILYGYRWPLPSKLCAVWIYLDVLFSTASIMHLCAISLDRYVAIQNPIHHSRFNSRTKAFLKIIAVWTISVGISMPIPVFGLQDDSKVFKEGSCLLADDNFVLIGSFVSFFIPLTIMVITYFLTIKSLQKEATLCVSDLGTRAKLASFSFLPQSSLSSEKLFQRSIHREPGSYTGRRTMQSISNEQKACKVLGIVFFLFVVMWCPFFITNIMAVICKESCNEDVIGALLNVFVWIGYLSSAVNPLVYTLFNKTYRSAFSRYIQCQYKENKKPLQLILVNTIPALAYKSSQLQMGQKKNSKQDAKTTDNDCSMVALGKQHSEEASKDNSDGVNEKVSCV
T3 sequence (P28221 whole entry): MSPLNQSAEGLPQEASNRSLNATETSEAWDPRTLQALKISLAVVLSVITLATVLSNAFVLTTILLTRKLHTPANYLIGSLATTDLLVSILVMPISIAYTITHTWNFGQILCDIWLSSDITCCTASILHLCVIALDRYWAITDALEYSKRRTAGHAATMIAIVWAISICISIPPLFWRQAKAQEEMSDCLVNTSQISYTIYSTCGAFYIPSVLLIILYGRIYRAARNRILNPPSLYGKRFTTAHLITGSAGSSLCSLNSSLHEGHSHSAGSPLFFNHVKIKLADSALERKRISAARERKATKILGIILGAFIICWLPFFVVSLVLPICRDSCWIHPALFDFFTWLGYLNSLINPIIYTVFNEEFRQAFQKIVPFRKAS
D(2) dopamine receptor, sequence (P14416 whole entry): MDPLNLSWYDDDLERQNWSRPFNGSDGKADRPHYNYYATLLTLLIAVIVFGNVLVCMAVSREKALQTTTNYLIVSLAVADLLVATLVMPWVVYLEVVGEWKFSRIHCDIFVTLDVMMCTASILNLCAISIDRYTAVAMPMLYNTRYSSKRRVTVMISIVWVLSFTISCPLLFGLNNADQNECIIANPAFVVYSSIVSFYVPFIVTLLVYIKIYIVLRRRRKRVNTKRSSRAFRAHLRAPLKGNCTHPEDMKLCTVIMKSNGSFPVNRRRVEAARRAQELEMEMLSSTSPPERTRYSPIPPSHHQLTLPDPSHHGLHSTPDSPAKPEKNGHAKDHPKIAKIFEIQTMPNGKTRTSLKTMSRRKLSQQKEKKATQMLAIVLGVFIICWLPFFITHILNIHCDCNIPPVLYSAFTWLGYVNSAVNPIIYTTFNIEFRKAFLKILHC
5-hydroxytryptamine receptor 6, sequence (P50406 whole entry): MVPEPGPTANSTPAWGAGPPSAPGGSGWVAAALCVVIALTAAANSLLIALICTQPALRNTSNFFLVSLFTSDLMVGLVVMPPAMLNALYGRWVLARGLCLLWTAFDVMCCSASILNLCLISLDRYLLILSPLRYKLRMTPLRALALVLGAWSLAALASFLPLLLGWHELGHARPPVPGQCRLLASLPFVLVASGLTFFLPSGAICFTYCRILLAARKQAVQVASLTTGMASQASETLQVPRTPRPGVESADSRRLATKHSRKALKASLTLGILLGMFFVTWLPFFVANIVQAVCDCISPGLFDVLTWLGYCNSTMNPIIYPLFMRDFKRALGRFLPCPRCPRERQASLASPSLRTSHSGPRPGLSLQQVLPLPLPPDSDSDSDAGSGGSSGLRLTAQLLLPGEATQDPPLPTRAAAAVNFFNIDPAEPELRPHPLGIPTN
5-hydroxytryptamine receptor 7, sequence (P34969 whole entry): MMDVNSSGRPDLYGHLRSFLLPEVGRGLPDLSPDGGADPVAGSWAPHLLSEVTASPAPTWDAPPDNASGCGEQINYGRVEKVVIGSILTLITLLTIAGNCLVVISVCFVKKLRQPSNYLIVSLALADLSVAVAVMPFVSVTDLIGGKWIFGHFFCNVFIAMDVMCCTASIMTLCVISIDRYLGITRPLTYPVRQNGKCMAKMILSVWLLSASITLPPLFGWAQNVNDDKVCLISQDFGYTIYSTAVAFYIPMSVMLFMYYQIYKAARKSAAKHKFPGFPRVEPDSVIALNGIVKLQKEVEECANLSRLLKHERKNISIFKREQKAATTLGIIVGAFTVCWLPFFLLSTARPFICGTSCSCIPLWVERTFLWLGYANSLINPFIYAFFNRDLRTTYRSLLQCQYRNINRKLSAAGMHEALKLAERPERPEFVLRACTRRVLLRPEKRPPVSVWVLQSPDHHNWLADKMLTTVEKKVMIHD
T1 sequence (P28222 whole entry): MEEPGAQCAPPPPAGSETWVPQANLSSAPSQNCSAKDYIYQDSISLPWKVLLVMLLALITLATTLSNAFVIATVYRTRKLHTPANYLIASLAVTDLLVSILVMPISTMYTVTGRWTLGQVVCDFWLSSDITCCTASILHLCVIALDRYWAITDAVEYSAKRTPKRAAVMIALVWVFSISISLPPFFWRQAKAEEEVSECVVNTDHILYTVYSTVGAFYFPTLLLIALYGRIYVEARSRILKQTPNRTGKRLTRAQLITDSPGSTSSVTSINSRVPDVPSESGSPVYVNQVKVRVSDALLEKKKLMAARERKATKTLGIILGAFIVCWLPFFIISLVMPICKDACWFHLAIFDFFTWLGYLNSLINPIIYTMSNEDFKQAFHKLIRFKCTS
D(3) dopamine receptor, sequence (P35462 whole entry): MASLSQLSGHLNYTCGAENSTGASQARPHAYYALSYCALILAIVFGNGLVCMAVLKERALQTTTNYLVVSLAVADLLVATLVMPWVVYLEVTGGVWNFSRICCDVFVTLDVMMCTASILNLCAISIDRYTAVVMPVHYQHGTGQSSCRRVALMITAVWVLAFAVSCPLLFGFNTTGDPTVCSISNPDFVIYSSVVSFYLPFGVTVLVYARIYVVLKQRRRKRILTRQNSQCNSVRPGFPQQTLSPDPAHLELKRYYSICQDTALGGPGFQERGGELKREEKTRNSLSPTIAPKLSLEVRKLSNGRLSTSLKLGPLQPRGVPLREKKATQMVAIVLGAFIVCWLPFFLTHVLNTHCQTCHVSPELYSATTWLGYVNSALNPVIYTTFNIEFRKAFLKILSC
Sodium-dependent serotonin transporter, sequence (P31652 whole entry): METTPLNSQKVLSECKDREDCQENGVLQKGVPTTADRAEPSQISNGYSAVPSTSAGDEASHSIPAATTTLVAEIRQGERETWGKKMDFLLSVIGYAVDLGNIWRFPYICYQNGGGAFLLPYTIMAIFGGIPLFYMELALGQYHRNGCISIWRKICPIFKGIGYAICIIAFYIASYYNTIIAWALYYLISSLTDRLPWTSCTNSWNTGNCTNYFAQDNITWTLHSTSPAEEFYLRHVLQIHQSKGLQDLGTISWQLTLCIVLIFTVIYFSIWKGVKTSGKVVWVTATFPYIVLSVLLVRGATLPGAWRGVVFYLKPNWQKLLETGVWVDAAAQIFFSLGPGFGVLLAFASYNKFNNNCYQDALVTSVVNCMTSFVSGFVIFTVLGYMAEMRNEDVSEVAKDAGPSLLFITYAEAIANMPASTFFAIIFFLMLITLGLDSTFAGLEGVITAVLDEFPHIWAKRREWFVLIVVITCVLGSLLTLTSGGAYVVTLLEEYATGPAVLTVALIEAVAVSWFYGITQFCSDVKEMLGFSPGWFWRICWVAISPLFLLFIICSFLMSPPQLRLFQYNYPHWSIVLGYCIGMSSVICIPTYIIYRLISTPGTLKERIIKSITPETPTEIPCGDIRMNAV

In general, Ki refers to the equilibrium dissociation constant of an inhibitor or competing ligand from its target. Regarding `COc1ccccc1C(=O)Nc1cccc(CCN2CCN(c3cccc4nc(C)ccc34)CC2)c1`, the Ki in [1] is 3.98 nM; in assay [2], 2.51 nM; in assay [3] it was 794 nM; in assay [4], 0.631 nM.
For `Cc1ccc2c(N3CCN(CCc4cccc(NC(=O)c5scnc5C)c4)CC3)cccc2n1`, the Ki is 2 nM in assay [1], 0.398 nM in [2], 501 nM in assay [3] and 0.251 nM in [4]. The outcome in [5] and in [7] was Active. Moreover, in assay [6], the Intrinsic activity came to 0.
For `Cc1ccc2c(N3CCN(CCc4cccc(NC(=O)Nc5cccc(F)c5)c4)CC3)cccc2n1`, the inhibitory constant (Ki) in assay [1] is 3.98 nM; in assay [2] it was 3.98 nM; in assay [3] it was 2510 nM; in [4], 0.631 nM. Besides, the Intrinsic activity in [8] and in assay [9] was 0 in each case. In addition, the outcome in assay [10] was Active.
For `Cc1ccc2c(N3CCN(CCc4cccc(NC(=O)Nc5ccc(F)cc5)c4)CC3)cccc2n1`, the inhibition constant (Ki) in assay [1] was 3.16 nM; in assay [2] it was 2.51 nM; in assay [3] it was 1260 nM; in assay [4], 0.501 nM.
`COc1ccc(C(=O)Nc2cccc(CCN3CCN(c4cccc5nc(C)ccc45)CC3)c2)cc1`: the Ki is 3.98 nM in [1], 3.16 nM in [2], 1260 nM in assay [3] and 0.501 nM in assay [4]. Also, the outcome in [5], in assay [10] and in [7] was Active.
As to `CCCS(=O)(=O)Nc1cccc(CCN2CCN(c3cccc4nc(C)ccc34)CC2)c1`, the Ki in assay [1] is 2 nM; in [2] it was 1.58 nM; in assay [4], 0.631 nM.
Consider `Cc1ccc2c(N3CCN(CCc4cccc(NC(=O)NC(C)(C)C)c4)CC3)cccc2n1`, for which the Ki in [1] was 3.98 nM; in [2], 7.94 nM; in [3], 794 nM; in assay [4], 0.251 nM.
For `CCOC(=O)Nc1cccc(CCN2CCN(c3cccc4nc(C)ccc34)CC2)c1`, in that order: 1.26 nM, 1.26 nM, 794 nM and 0.126 nM.
`CC(=O)Nc1cccc(CCN2CCN(c3cccc4nc(C)ccc34)CC2)c1`: the Ki in assay [1] was 0.501 nM; in assay [11], 1000 nM; in assay [12] it was 158 nM; in assay [13], 158 nM; in assay [14], 63.1 nM; in assay [15], 251 nM. Besides, the inhibition constant (Ki) in assay [2] was 1 nM; in assay [3] it was 1260 nM; in [16], over 3980 nM; in [4], 0.251 nM; in assay [17], 398 nM.
Take `Cc1ccc2c(N3CCN(CCc4cccc(NC(=O)c5cccc(F)c5)c4)CC3)cccc2n1`: the Ki in [1] is 3.16 nM; in assay [2] it was 0.631 nM; in assay [3], 631 nM; in [4] it was 0.316 nM. The outcome in assay [5], in assay [10] and in assay [7] was Active.
For the compound `Cc1ccc2c(N3CCN(CCc4cccc(N5CCCNC5=O)c4)CC3)cccc2n1`, the inhibition constant (Ki) in assay [1] is 39.8 nM; in [2], 3.16 nM; in assay [4] it was 0.316 nM.
Take `Cc1ccc2c(N3CCN(CCc4cccc(NC(=O)C(C)C)c4)CC3)cccc2n1`: the Ki in [1] is 1.58 nM; in assay [2], 2 nM; in [3], 1260 nM; in assay [4], 0.158 nM. The outcome in [5], in [10] and in assay [7] was Active.
In the case of `COc1cccc(C(=O)Nc2cccc(CCN3CCN(c4cccc5nc(C)ccc45)CC3)c2)c1`, the Ki was 1.58 nM in assay [1], 2 nM in assay [2], 1260 nM in assay [3] and 0.158 nM in [4].
Regarding `Cc1ccc2c(N3CCN(CCc4cccc(N5CCCOC5=O)c4)CC3)cccc2n1`, the inhibition constant Ki in assay [1] was 31.6 nM; in [2], 2.51 nM; in [4], 0.251 nM.
Take `Cc1ccc2c(N3CCN(CCc4cccc(NC(=O)C(C)(C)C)c4)CC3)cccc2n1`: the inhibition constant Ki in assay [1] is 2 nM; in assay [2] it was 6.31 nM; in assay [3], 1580 nM; in [4] it was 0.316 nM. The result in assay [5], in assay [10] and in [7] was Active.
For `Cc1ccc2c(N3CCN(CCc4cccc(N5C(=O)CCC5=O)c4)CC3)cccc2n1`, the Ki is 39.8 nM in assay [1], 3.16 nM in [2], 20000 nM in [3] and 1.58 nM in [4].
As for `Cc1ccc2c(N3CCN(CCc4cccc(N)c4)CC3)cccc2n1`, the results for the Ki in assay [1], in [2] and in [4] were 7.94 nM, 15.8 nM and 0.501 nM, respectively.
On to `Cc1ccc2c(N3CCN(CCc4cccc(-n5cccn5)c4)CC3)cccc2n1`, for which the Ki in assay [1] is 1.58 nM; in [11], 2000 nM; in [12], 50.1 nM; in [13], 79.4 nM; in assay [14] it was 126 nM; in assay [15] it was 398 nM. Further, the Ki in [2] was 0.501 nM; in assay [3], 316 nM; in assay [16], over 10000 nM; in assay [4] it was 0.158 nM; in [17], 398 nM.
`Cc1ccc2c(N3CCN(CCc4cccc(NC(=O)Nc5ccccc5F)c4)CC3)cccc2n1`: the inhibition constant Ki in [1] was 1 nM; in assay [2], 3.16 nM; in [3], 2000 nM; in assay [4], 0.2 nM.
As for `Cc1ccc2c(N3CCN(CCc4cccc(NC(=O)c5ccccc5F)c4)CC3)cccc2n1`, the Ki in [1] was 3.16 nM; in assay [2] it was 1 nM; in assay [3], 631 nM; in [4], 0.251 nM. Moreover, the outcome in assay [5] and in assay [7] was Active. The Intrinsic activity in assay [6] came out at 0.
For `Cc1ccc2c(N3CCN(CCc4ccc5c(c4)NC(=O)CO5)CC3)cccc2n1`, the Intrinsic activity in assay [6] was determined as 0.1; in assay [9] it was 0.2.
Take `Cc1ccc2c(N3CCN(CCc4cccc(NC(=O)c5cnccn5)c4)CC3)cccc2n1`: the Ki in assay [1] is 1.26 nM; in [11], over 1580 nM; in [12], 79.4 nM; in assay [13], 794 nM; in [14], 200 nM; in assay [15] it was 158 nM. Moreover, the Ki in assay [2] is 0.501 nM; in [3], 398 nM; in [16], 794 nM; in assay [4], 0.2 nM; in assay [17], 200 nM.
For the compound `CCC(=O)Nc1cccc(CCN2CCN(c3cccc4nc(C)ccc34)CC2)c1`, the Ki is 1.26 nM in [1], 2 nM in assay [2], 1260 nM in [3] and 0.2 nM in assay [4]. Further, in assay [9], the Intrinsic activity came to 0. The result in assay [10] and in assay [7] was Active.
`CCCNC(=O)Nc1cccc(CCN2CCN(c3cccc4nc(C)ccc34)CC2)c1`: the Ki was 2 nM in assay [1], 5.01 nM in assay [2], 794 nM in assay [3] and 0.158 nM in assay [4].
